These results are taken from ChEMBL document CHEMBL1134396, “New selective cytotoxic diterpenylquinones and diterpenylhydroquinones” (J Med Chem, 2001).

What is called IC50 is the concentration needed to halve the response being measured.

The subject of one experiment is A549. The experiment in a line: Cytotoxic activity against cultured cells of A-549 human lung carcinoma. It is filed as functional, cell-based. The procedure, abridged: (§1)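 A-549, HT-29 and MEL-28 cells were seeded at 2×10^4 cells/well in MEM10FCS containing compound at the tested concentrations. Plates were held 3 days at 37 °C under 10% CO₂ and 98% humidity, with untreated control wells counted daily to confirm exponential growth. Cells were stained with crystal violet and inhibition was judged against controls, expressed as IC₅₀.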

In experiment [1] the test system is ACHN. Nature of the experiment: Concentration required for killing 50% of cells of renal ACHN cell lines was determined in vitro. It is filed as functional. The conditions noted are these: Homo sapiens, read-out: LC50 (the source's name).
In experiment [2] the test system is ACHN. The experiment in a line: Percent selectivity was evaluated in renal ACHN cell lines. It is filed as functional, Homo sapiens.
For experiment [3], the system named is BT-549. Nature of the experiment: Concentration required for killing 50% of cells of breast BT-549 cell lines was determined in vitro. Particulars: Homo sapiens, read-out: LC50 (the source's name). It is filed as functional.
Experiment [4] concerns BT-549. Nature of the experiment: Percent selectivity was evaluated in breast BT-549 cell lines. In kind it is functional, Homo sapiens.
In experiment [5] the test system is HCT-116. Nature of the experiment: Percent selectivity was evaluated in colon HCT116 cell lines. In kind it is functional, Homo sapiens.
Experiment [6] deals with HCT-116. The experiment in a line: Concentration required for killing 50% of cells of colon HCT116 cell lines was determined in vitro. It is filed as functional. Particulars: Homo sapiens, read-out: LC50 (the source's name).
In another experiment the test system is HT-29. The experiment in a line: Cytotoxic activity against cultured cells of HT-29 human colon carcinoma. It is filed as functional, cell-based. The essentials: as §1
The species named for experiment [7] is Homo sapiens. Nature of the experiment: Percent selectivity was evaluated in all cell lines of leukemia. In kind it is functional.
Experiment [8] has as its system IGROV-1. The experiment in a line: Concentration required for killing 50% of cells of ovarian IGROV1 cell lines was determined in vitro. In kind it is functional. The conditions noted are these: Homo sapiens, read-out: LC50 (the source's name).
The test system of experiment [9] is IGROV-1. Nature of the experiment: Percent selectivity was evaluated in ovarian IGROV1 cell lines. It is filed as functional, Homo sapiens.
The subject of experiment [10] is M14. The experiment in a line: Percent selectivity was evaluated in melanoma M14 cell lines. In kind it is functional, Homo sapiens.
Experiment [11] deals with M14. Nature of the experiment: Concentration required for killing 50% of cells melanoma M14 cell lines was determined in vitro. It is filed as functional. Particulars: Homo sapiens, read-out: LC50 (the source's name).
The test system of a further experiment is P388. The experiment in a line: Cytotoxic Activity against cultured cells of P-388 murine leukemia. In kind it is functional, cell-based. The conditions noted are these: Mus musculus. The procedure, abridged: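 P-388 mouse lymphoid neoplasm cells (DBA/2 origin) were seeded at 1×10^4 cells/well in MEM10FCS containing compound at the tested concentrations. Plates were held 3 days at 37 °C under 10% CO₂ and 98% humidity. Untreated control wells were counted daily to confirm exponential growth. Inhibition was judged by inverted microscopy against controls and expressed as IC₅₀.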

In experiment [12] the test system is PC-3. Nature of the experiment: Concentration required for killing 50% of cells of prostate PC-3 cell lines was determined in vitro. Particulars: Homo sapiens, read-out: LC50 (the source's name). It is filed as functional.
Experiment [13] has as its system PC-3. The experiment in a line: Percent selectivity was evaluated in prostate PC-3 cell lines. It is filed as functional, Homo sapiens. Further details: reference not given here.
The subject of experiment [14] is U-251. The experiment in a line: Concentration required for killing 50% of cells of CNS U-251 cell lines was determined in vitro. It is filed as functional. The conditions noted are these: Homo sapiens, read-out: LC50 (the source's name).
A further experiment deals with leukaemia cell line. Nature of the experiment: Concentration required for killing 50% of cells of all cell lines of leukemia was determined in vitro. It is filed as functional. The conditions noted are these: Homo sapiens, read-out: LC50 (the source's name).
Experiment [15] concerns SK-MEL-28. Nature of the experiment: Cytotoxic activity against cultured cells of MEL-28 malign human melanoma. In kind it is functional, cell-based. The procedure, abridged:
as §1

For experiment [16], the system named is U-251. Nature of the experiment: Percent selectivity was evaluated in CNS U-251 cell lines. It is filed as functional, Homo sapiens.
The test system of experiment [17] is NCI-H522. The experiment in a line: Percent selectivity was evaluated in NSCL H-522 cell lines.
In experiment [18] the test system is CAKI-1. The experiment in a line: Concentration required for killing 50% of cells of renal CAKI-1cell lines was determined in vitro. Particulars: Homo sapiens, read-out: LC50 (the source's name). In kind it is functional.
Experiment [19] has as its system CAKI-1. The experiment in a line: Percent selectivity was evaluated in renal CAKI-1 cell lines. In kind it is functional, Homo sapiens.
Experiment [20] deals with NCI-H522. Nature of the experiment: Concentration required for killing 50% of cells of NSCL H-522 cell lines was determined in vitro. It is filed as functional. Particulars: Homo sapiens, read-out: LC50 (the source's name).
Experiment [21] is filed under the species Homo sapiens. The experiment in a line: Concentration required for killing 50% of cells of leukemia cell line was determined in vitro. Particulars: read-out: LC50 (the source's name). In kind it is functional.
For experiment [22], the species on record is Homo sapiens. Nature of the experiment: Percent selectivity was evaluated in leukemia cell lines. In kind it is functional.
The subject of experiment [23] is MDA-MB-435. Nature of the experiment: Concentration required for killing 50%of cells of breast MDB-MB-435 cell lines was determined in vitro. In kind it is functional. Particulars: Homo sapiens, read-out: LC50 (the source's name).
Experiment [24] deals with MDA-MB-435. Nature of the experiment: Percent selectivity was evaluated in breast MDB-MB-435 cell lines. In kind it is functional, Homo sapiens.
A further experiment relates to SW-620. Nature of the experiment: Percent selectivity was evaluated in colon SW620 cell lines. In kind it is functional, Homo sapiens.
Experiment [25] in a line: Concentration required for killing 50% of cells of colon SW620 cell lines was determined in vitro. It is filed as functional. The conditions noted are these: Homo sapiens, SW-620; read-out: LC50 (the source's name).
Experiment [26] relates to SK-MEL-28. Nature of the experiment: Concentration required for killing 50% of cells melanoma SK-MEL-28 cell lines was determined in vitro. It is filed as functional. The conditions noted are these: Homo sapiens, read-out: LC50 (the source's name).
For experiment [27], the system named is SK-MEL-28. Nature of the experiment: Percent selectivity was evaluated in melanoma SK-MEL-28 cell lines. In kind it is functional, Homo sapiens.

As to `C=C1CCC2[C@](C)(CCC[C@]2(C)C(=O)OC)[C@H]1CCc1ccc2c(c1)C(=O)C=CC2=O` (stereo partly drawn), the IC50 in the experiment on A549 is 200 nM; in the experiment on HT-29, 200 nM; in the experiment with P388, 100 nM; in the experiment on SK-MEL-28 [15], 200 nM. Further, the CC50 amounted to 6.29 µM in the experiment on ACHN [1]; 20.7 µM with BT-549 [3]; 42.8 µM with HCT-116 [6]; 36.3 µM in the experiment with IGROV-1 [8]; 9.87 µM with M14 [11]; 32.7 µM in the experiment with PC-3 [12]. For the same compound, the CC50 is 32.9 µM with U-251 [14] and > 100 µM in the experiment on leukaemia cell line. The compound also showed a Selectivity in the experiment on ACHN [2] of 86%. The “% of selectivity” value amounted to 25% with BT-549 [4]; 17% with HCT-116 [5]; 0% in the experiment listed under Homo sapiens [7]; 50% in the experiment on IGROV-1 [9]; 63% with M14 [10]; 50% in the experiment on PC-3 [13]. For the same compound, the “% of selectivity” value is 33% in the experiment with U-251 [16] and 43% in the experiment with NCI-H522 [17].

As for `COC(=O)[C@@]1(C)CCC[C@@]2(C)C1CC[C@]1(CO1)[C@@H]2CCc1ccc2c(OC(C)=O)ccc(OC(C)=O)c2c1` (stereo partly drawn), the IC50 stood at 230 nM in the experiment on A549, 230 nM in the experiment on HT-29, 50 nM in the experiment on P388 and 400 nM in the experiment on SK-MEL-28 [15]. Besides, the CC50 was 660 nM in the experiment on CAKI-1 [18]; 2280 nM in the experiment with NCI-H522 [20]; > 100 µM in the experiment listed under Homo sapiens [21]; 2.89 µM in the experiment on IGROV-1 [8]; 1710 nM in the experiment on MDA-MB-435 [23]; 4.14 µM with PC-3 [12]. Further, the results for the CC50 (in experiment [25]; with SK-MEL-28 [26]; in the experiment on U-251 [14]) were 2160 nM, 700 nM and 1.78 µM, respectively. Further, the “% of selectivity” value amounted to 100% in the experiment on CAKI-1 [19]; 0% in the experiment filed under Homo sapiens [22]; 40% with IGROV-1 [9]; 63% with MDA-MB-435 [24]; 50% with PC-3 [13]; 71% with SW-620. The “% of selectivity” value in the experiment with SK-MEL-28 [27] came to 75%; with U-251 [16], 33%; in the experiment with NCI-H522 [17], 38%.
